Results: ChEMBL document CHEMBL2150856, “Fluorinated N,N-dialkylaminostilbenes for Wnt pathway inhibition and colon cancer repression” (J Med Chem, 2011)
Active and inactive are the calls of the source. No cut-off for these calls is given here.

Columns and labels:
[1] = system: LS174T; assay: Inhibition of Wnt/beta-catenin in human LS174T cells assessed as reduction in c-Myc protein level at 10 uM by Western blotting; format: cell-based
[2] = system: LS174T; assay: Inhibition of Wnt/beta-catenin in human LS174T cells assessed as reduction in Axin-2 protein level at 10 uM by Western blotting; format: cell-based
[3] = system: LS174T; assay: Inhibition of Wnt/beta-catenin in human LS174T cells assessed as effect on […] at 10 uM by Western blotting; format: cell-based
[4] = system: SW480; assay: Cytotoxicity against human SW480 cells at 10 uM for 2 days by vi-cell cell viability analysis; format: functional, cell-based
Procedure, shortened: (§1)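 CRC cells treated with DMSO or inhibitor for 2d and 4d; cell number and viability counted on a Vi-Cell analyzer. HCT116 and SW480 kept in DMEM with 10% FBS; LS174T in RPMI with 5% FBS; all with 1% penicillin/streptomycin.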

[5] = system: LS174T; assay: Cytotoxicity against human LS 174T cells at 10 uM for 2 days by vi-cell cell viability analysis; format: functional, cell-based; procedure, shortened: as §1
[6] = system: LS174T; assay: Cytotoxicity against human LS 174T cells at 10 uM for 4 days by vi-cell cell viability analysis; format: functional, cell-based; procedure, shortened: as §1
[7] = system: HCT-116; assay: Cytotoxicity against human HCT116 cells at 10 uM for 2 days by vi-cell cell viability analysis; format: functional, cell-based; procedure, shortened: as §1
[8] = system: HCT-116; assay: Cytotoxicity against human HCT116 cells at 10 uM for 4 days by vi-cell cell viability analysis; format: functional, cell-based; procedure, shortened: as §1
[9] = system: SW480; assay: Cytotoxicity against human SW480 cells at 10 uM for 4 days by vi-cell cell viability analysis; format: functional, cell-based; procedure, shortened: as §1
[10] = system: LS174T; assay: Inhibition of Wnt/beta-catenin in human LS174T cells assessed as reduction in c-Myc protein level at 100 uM by Western blotting; format: cell-based
[11] = system: LS174T; assay: Inhibition of Wnt/beta-catenin in human LS174T cells assessed as reduction in Cyclin D1 protein level at 100 uM by Western blotting; format: cell-based
[12] = system: LS174T; assay: Inhibition of Wnt/beta-catenin in human LS 174T cells assessed as reduction in TCF4 protein level at 100 uM by Western blotting; format: cell-based
[13] = system: LS174T; assay: Inhibition of Wnt/beta-catenin in human LS174T cells assessed as reduction in survivin mRNA level at 100 uM after 36 hrs by RT-PCR analysis; format: cell-based
[14] = system: LS174T; assay: Inhibition of Wnt/beta-catenin in human LS174T cells assessed as reduction in CD44 mRNA level at 100 uM after 36 hrs by RT-PCR analysis; format: cell-based
[15] = system: HEK-293T; assay: Inhibition of LiCl-induced […] in human HEK293T cells transfected with TOP Flash assessed as decrease in luciferase expression at 100 uM after 12 hrs by dual luciferase reporter assay; format: cell-based
Procedure, shortened: (§2)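 HEK293T transiently transfected (calcium phosphate) with Super8xTOPFlash plus Renilla luciferase reporters; medium changed after 12h, then 6h later cells pretreated 12h with DMSO or inhibitor before stimulation with 25mM LiCl or Wnt3A-conditioned medium. After 12h, dual-luciferase read-out; triplicate wells, each experiment run at least twice.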

[16] = system: HEK-293T; assay: Inhibition of […] in human HEK293T cells transfected with TOP Flash assessed as decrease in luciferase expression at 100 uM after 12 hrs by dual luciferase reporter assay; format: cell-based; procedure, shortened: as §2
[17] = system: LS174T; assay: Inhibition of Wnt/beta-catenin in human LS174T cells assessed as increase in p21WAF1/CIP1 protein level at 100 uM by Western blotting; format: cell-based
[18] = system: LS174T; assay: Inhibition of Wnt/beta-catenin in human LS174T cells assessed as reduction in Lgr5 mRNA level at 100 uM after 36 hrs by RT-PCR analysis; format: cell-based
[19] = system: LS174T; assay: Inhibition of Wnt/beta-catenin in human LS174T cells assessed as effect on […] at 100 uM by Western blotting; format: cell-based
[20] = system: LS174T; assay: Inhibition of Wnt/beta-catenin in human LS 174T cells assessed as reduction in pygopus2 protein level at 100 uM by Western blotting; format: cell-based
[21] = system: LS174T; assay: Inhibition of Wnt/beta-catenin in human LS174T cells assessed as reduction in Ki67 mRNA level at 100 uM after 36 hrs by RT-PCR analysis; format: cell-based
[22] = system: LS174T; assay: Inhibition of Wnt/beta-catenin in human LS174T cells assessed as reduction in c-Myc mRNA level at 100 uM after 36 hrs by RT-PCR analysis; format: cell-based
[23] = system: LS174T; assay: Inhibition of Wnt/beta-catenin in human LS174T cells assessed as reduction in cyclin B1 protein level at 100 uM by Western blotting; format: cell-based
[24] = system: LS174T; assay: Inhibition of Wnt/beta-catenin in human LS 174T cells assessed as reduction in TCF4 mRNA level at 10 uM by RT-PCR analysis; format: cell-based
[25] = system: LS174T; assay: Inhibition of Wnt/beta-catenin in human LS 174T cells assessed as reduction in pygopus2 mRNA level at 10 uM by RT-PCR analysis; format: cell-based
[26] = system: LS174T; assay: Inhibition of Wnt/beta-catenin in human LS174T cells assessed as reduction in c-Myc protein level at 2.5 uM by Western blotting; format: cell-based
[27] = system: LS174T; assay: Inhibition of Wnt/beta-catenin in human LS174T cells assessed as reduction in Axin-2 protein level at 0.5 uM by Western blotting; format: cell-based
[28] = system: LS174T; assay: Inhibition of Wnt/beta-catenin in human LS 174T cells assessed as reduction in pygopus2 protein level at 10 uM by Western blotting; format: cell-based
[29] = system: LS174T; assay: Inhibition of Wnt/beta-catenin in human LS174T cells assessed as reduction in Axin-2 protein level at 2.5 uM by Western blotting; format: cell-based
[30] = system: Mus musculus; assay: Toxicity in human LS 174T cells xenografted C57BL/6J athymic nude mouse assessed as change in body weight at 20 mg/kg/day, ip within 1 month; format: organism-based, LS174T; design: route intraperitoneal; conditions: in vivo
Procedure, shortened: (§3)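 LS174 cells (2 × 10^6) injected subcutaneously into both flanks of 6–8 week C57BL/6J athymic nude mice; mice randomized to two groups. Daily ip dosing at 20mg/kg/day in corn oil (50 μl/mouse); controls got corn oil alone. Body weight and tumor size (digital caliper) recorded twice weekly for one month; volume V=1/2LW^2 (mm3).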

[31] = system: LS174T; assay: Cytotoxicity against human LS 174T cells at 0.1 uM for 4 days by vi-cell cell viability analysis; format: functional, cell-based; procedure, shortened: as §1
[32] = system: LS174T; assay: Inhibition of Wnt/beta-catenin in human LS 174T cells assessed as decrease in […] in nucleus using DAPI staining at 10 uM for 24 hrs by immunofluorescent microscopy; format: cell-based
Procedure, shortened: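 LS174 cells treated 24h with 10 μM compound or DMSO, fixed (4% paraformaldehyde, 20 min, RT), permeabilized with 0.3% Triton X-100, blocked in 5% goat serum 30 min. Stained overnight with anti-β-catenin (1:300), then Alexa-488 anti-rabbit IgG (1:500) 40 min; nuclei counterstained with DAPI; confocal imaging.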

[33] = system: LS174T; assay: Inhibition of Wnt/beta-catenin in human LS 174T cells assessed as reduction in TCF4 protein level at 10 uM by Western blotting; format: cell-based
[34] = system: LS174T; assay: Antitumor activity against human LS 174T cells xenografted in C57BL/6J athymic nude mouse assessed as reduction in tumor growth at 20 mg/kg/day, ip; format: functional, organism-based; procedure, shortened: as §3
[35] = system: LS174T; assay: Inhibition of Wnt/beta-catenin in human LS174T cells assessed as reduction in c-Myc protein level at 0.5 uM by Western blotting; format: cell-based
[36] = system: LS174T; assay: Cytotoxicity against human LS 174T cells at 0.1 uM for 2 days by vi-cell cell viability analysis; format: functional, cell-based; procedure, shortened: as §1
[37] = Drug uptake in human LS 174T cells assessed as accumulation in nucleus after 12 hrs by confocal microscopy; format: ADME, cell-based; conditions: ls174t
Procedure, shortened: (§4)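 LS174 cells on cover glass exposed to 10 μM fluorescent compound for 2h, 6h, 12h or 24h, then fixed in 4% paraformaldehyde 20 min at room temperature, PBS-washed, mounted and imaged by confocal microscopy under 405nm excitation.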

[38] = Drug uptake in human LS 174T cells assessed as accumulation in cytoplasm after 2 hrs by confocal microscopy; format: ADME, cell-based; conditions: ls174t; procedure, shortened: as §4
[39] = Drug uptake in human LS 174T cells assessed as accumulation in nucleus after 2 hrs by confocal microscopy; format: ADME, cell-based; conditions: ls174t; procedure, shortened: as §4
[40] = system: LS174T; assay: Inhibition of Wnt/beta-catenin in human LS174T cells assessed as reduction in c-Myc protein level at 30 uM by Western blotting; format: cell-based
[41] = system: LS174T; assay: Inhibition of Wnt/beta-catenin in human LS174T cells assessed as reduction in Axin-2 protein level at 30 uM by Western blotting; format: cell-based

## CN(C)c1ccc(CCc2c(F)cccc2F)cc1
[1]
  inhibition: inactive
[2]
  inhibition: inactive

## CN(C)c1ccccc1/C=C/c1c(F)cccc1F
[3]
  inhibition: inactive
[1]
  inhibition: inactive
[2]
  inhibition: inactive

## CN(C)c1ccc(/C=C/c2cc(F)ccc2F)cc1
[3]
  inhibition: inactive
[1]
  inhibition: Active
[2]
  inhibition: Active

## CCN(CC)c1ccc(/C=C/c2ccccc2F)cc1
[3]
  inhibition: inactive
[1]
  inhibition: Active
[2]
  inhibition: Active

## CN(C)c1ccc(/C=C/c2ccccc2F)cc1
[4]
  Activity: Active
[3]
  inhibition: inactive
[5]
  Activity: Active
[6]
  Activity: Active
[7]
  Activity: Active
[1]
  inhibition: Active
[8]
  Activity: Active
[2]
  inhibition: Active
[9]
  Activity: Active

## Fc1ccccc1/C=C/c1ccc(N(c2ccccc2)c2ccccc2)cc1
[3]
  inhibition: inactive
[1]
  inhibition: inactive
[2]
  inhibition: inactive

## CN(C)c1ccc(/C=C/c2ccc(F)cc2)cc1
[3]
  inhibition: inactive

## Oc1ccc(/C=C\c2cc(O)cc(O)c2)cc1
[10]
  inhibition: inactive
[11]
  inhibition: inactive

## Oc1ccc(/C=C/c2cc(O)cc(O)c2)cc1
[4]
  Activity: Active
[5]
  Activity: Active
[6]
  Activity: Active
[7]
  Activity: Active
[12]
  inhibition: Active
[13]
  inhibition: Active
[10]
  inhibition: Active
[14]
  inhibition: Active
[15]
  inhibition: Active
[16]
  inhibition: Active
[17]
  inhibition: Active
[18]
  inhibition: Active
[8]
  Activity: Active
[19]
  inhibition: inactive
[20]
  inhibition: Active
[11]
  inhibition: Active
[9]
  Activity: Active
[21]
  inhibition: Active
[22]
  inhibition: Active
[23]
  inhibition: Active

## CN(C)c1ccc(/C=C/c2c(F)cccc2F)cc1
[24]
  inhibition: Active
[25]
  inhibition: inactive
[3]
  inhibition: inactive
[26]
  inhibition: Active
[27]
  inhibition: Active
[28]
  inhibition: Active
[29]
  inhibition: Active
[30]
  Activity: Non-toxic
[31]
  Activity: Active
[1]
  inhibition: Active
[32]
  inhibition: Active
[33]
  inhibition: Active
[34]
  growth inhibition (GI): Active
[2]
  inhibition: Active
[35]
  inhibition: Active
[36]
  Activity: Active

## CCN(CC)c1ccc(/C=C/c2c(F)cccc2F)cc1
[3]
  inhibition: inactive
[37]
  Drug uptake: Not Active
[1]
  inhibition: Active
[38]
  Drug uptake: Active
[2]
  inhibition: Active
[39]
  Drug uptake: Active

## CN(C)c1ccc(/C=C/c2c(F)ccc(F)c2F)cc1
[3]
  inhibition: inactive
[1]
  inhibition: Active
[2]
  inhibition: Active

## CN(C)c1ccc(/C=C/c2cccc(F)c2F)cc1
[3]
  inhibition: inactive
[1]
  inhibition: Active
[2]
  inhibition: Active

## CN(C)c1ccc(/C=C/c2c(F)cc(F)cc2F)cc1
[3]
  inhibition: inactive
[1]
  inhibition: Active
[2]
  inhibition: Active

## CN(C)c1ccc(/C=C/c2cccc(F)c2)cc1
[3]
  inhibition: inactive
[1]
  inhibition: Active
[2]
  inhibition: Active

## CN(C)c1ccc(/C=C/c2ccccc2)cc1
[3]
  inhibition: inactive
[40]
  inhibition: Active
[1]
  inhibition: inactive
[41]
  inhibition: Active
[2]
  inhibition: inactive

## COc1cc(/C=C/c2ccc(O)cc2)cc(OC)c1
[4]
  Activity: Active
[5]
  Activity: Active
[6]
  Activity: Active
[7]
  Activity: Active
[8]
  Activity: Active
[9]
  Activity: Active

## CN(C)c1cccc(/C=C/c2c(F)cccc2F)c1
[3]
  inhibition: inactive
[1]
  inhibition: inactive
[2]
  inhibition: inactive
